Measured values: ChEMBL document CHEMBL4007456, “Heterocyclyl Tetracyclines. 1. 7-Trifluoromethyl-8-Pyrrolidinyltetracyclines: Potent, Broad Spectrum Antibacterial Agents with Enhanced Activity against Pseudomonas aeruginosa” (2017)
Converted amounts (≈) assume the structure as drawn.

Tests used:
Assay type in all cases: functional
[1] = tested on: Escherichia coli; test: Antibacterial activity against gram-negative Escherichia coli EC107 by CLSI method
How it was run: (§1)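 Broth microdilution MIC per CLSI in cation-adjusted Mueller Hinton broth, prepared fresh and held at 4 °C. Defibrinated horse blood added where appropriate. Compounds serially diluted in sterile deionized water. Strains from ATCC unless otherwise noted. Runs accepted when comparator antibiotics fell within QC ranges for ATCC quality control strains.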

[2] = tested on: Streptococcus pneumoniae; test: Antibacterial activity against gram-positive Streptococcus pneumoniae SP193 by CLSI method; how it was run: as §1
[3] = tested on: Streptococcus pneumoniae; test: Antibacterial activity against gram-positive Streptococcus pneumoniae SP160 harboring tet(M) by CLSI method
How it was run: (§2)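 CLSI broth microdilution MIC in fresh cation-adjusted Mueller Hinton broth, supplemented with defibrinated horse blood where appropriate. Compounds serially diluted in sterile deionized water. Runs accepted when comparator antibiotics against ATCC quality-control strains fell within recommended ranges.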

[4] = tested on: Stenotrophomonas maltophilia; test: Antibacterial activity against gram-negative Stenotrophomonas maltophilia SM256 by CLSI method; how it was run: as §1
[5] = tested on: Acinetobacter baumannii; test: Antibacterial activity against gram-negative Acinetobacter baumannii AB250 by CLSI method; how it was run: as §1
[6] = tested on: Staphylococcus aureus; test: Antibacterial activity against gram-positive Staphylococcus aureus SA158 harboring tet(K) by CLSI method; how it was run: as §2
[7] = tested on: Proteus mirabilis; test: Antibacterial activity against gram-negative Proteus mirabilis PM122 by CLSI method
How it was run: (§3)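 Defibrinated horse blood added where appropriate. Compounds serially diluted in sterile deionized water. Strains from ATCC unless otherwise noted. Runs accepted when comparator antibiotics fell within QC ranges for ATCC quality control strains.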

[8] = tested on: Klebsiella pneumoniae; test: Antibacterial activity against gram-negative Klebsiella pneumoniae KP153 harboring tet(A) by CLSI method; how it was run: as §2
[9] = tested on: Staphylococcus aureus; test: Antibacterial activity against gram-positive Staphylococcus aureus SA101 by CLSI method; how it was run: as §1
[10] = tested on: Enterococcus faecalis; test: Antibacterial activity against gram-positive Enterococcus faecalis EF159 harboring tet(M) by CLSI method; how it was run: as §2
[11] = tested on: Escherichia coli; test: Antibacterial activity against gram-negative Escherichia coli EC155 harboring tet(A) by CLSI method; how it was run: as §2
[12] = tested on: Pseudomonas aeruginosa; test: Antibacterial activity against gram-negative Pseudomonas aeruginosa PA169 by CLSI method; how it was run: as §3
[13] = tested on: Burkholderia cenocepacia; test: Antibacterial activity against gram-negative Burkholderia cenocepacia BC240 by CLSI method; how it was run: as §3
[14] = tested on: Staphylococcus aureus; test: Antibacterial activity against gram-positive Staphylococcus aureus SA161 harboring tet(M) by CLSI method; how it was run: as §2
[15] = tested on: Klebsiella pneumoniae; test: Antibacterial activity against gram-negative Klebsiella pneumoniae KP457 harboring blacTX-M-15 extended spectrum beta-lactamase gene by CLSI method; how it was run: as §2
[16] = tested on: Pseudomonas aeruginosa; test: Antibacterial activity against gram-negative Pseudomonas aeruginosa PA555 by CLSI method; how it was run: as §1
[17] = tested on: Enterobacter cloacae; test: Antibacterial activity against gram-negative Enterobacter cloacae EC1603 harboring tet(A) by CLSI method; how it was run: as §2
[18] = tested on: Enterococcus faecium; test: Antibacterial activity against gram-positive Enterococcus faecium EFm404 harboring tet(M) by CLSI method; how it was run: as §2
[19] = tested on: Enterococcus faecalis; test: Antibacterial activity against gram-positive Enterococcus faecalis EFs327 harboring tet(M) by CLSI method; how it was run: as §2
[20] = tested on: Proteus mirabilis; test: Antibacterial activity against gram-negative Proteus mirabilis PM385 by CLSI method; how it was run: as §1

Work on `CN(C)[C@@H]1C(O)=C(C(N)=O)C(=O)[C@@]2(O)C(O)=C3C(=O)c4c(O)cc(-c5ccncc5)c(Cl)c4C[C@H]3C[C@@H]12` yielded an MIC [1] of 2 µg/mL (≈ 3.8 µM), an MIC [2] of 0.25 µg/mL (≈ 0.475 µM) and an MIC [3] of 4 µg/mL (≈ 7.61 µM). The MIC [4] was 2 µg/mL (≈ 3.8 µM), the MIC [5] was 2 µg/mL (≈ 3.8 µM) and the MIC [6] was 0.125 µg/mL (≈ 0.238 µM). It also gave an MIC [7] of 16 µg/mL (≈ 30.4 µM), an MIC [8] greater than 32 µg/mL and an MIC [9] of 0.125 µg/mL (≈ 0.238 µM). The MIC [10] was 0.5 µg/mL (≈ 0.951 µM), the MIC [11] was greater than 32 µg/mL and the MIC [12] was greater than 32 µg/mL. It also gave an MIC [13] of 8 µg/mL (≈ 15.2 µM) and an MIC [14] of 0.5 µg/mL (≈ 0.951 µM).
`CN(C)[C@@H]1C(O)=C(C(N)=O)C(=O)[C@@]2(O)C(O)=C3C(=O)c4c(O)cc([C@@H]5CCCN5)c(F)c4C[C@H]3C[C@@H]12` was tested, and the MIC [1] was 0.125 µg/mL (≈ 0.249 µM), the MIC [3] was 1 µg/mL (≈ 1.99 µM) and the MIC [15] was 0.5 µg/mL (≈ 0.997 µM). For the same molecule, the MIC [4] was 8 µg/mL (≈ 16 µM), the MIC [16] was 8 µg/mL (≈ 16 µM) and the MIC [5] was 32 µg/mL (≈ 63.8 µM). For the same molecule, the MIC [6] was 0.125 µg/mL (≈ 0.249 µM), the MIC [17] was 32 µg/mL (≈ 63.8 µM) and the MIC [18] was 4 µg/mL (≈ 7.98 µM). For the same molecule, the MIC [19] was 32 µg/mL (≈ 63.8 µM), the MIC [9] was 0.5 µg/mL (≈ 0.997 µM) and the MIC [11] was 16 µg/mL (≈ 31.9 µM). For the same molecule, the MIC [20] was 0.25 µg/mL (≈ 0.498 µM), the MIC [13] was greater than 32 µg/mL and the MIC [14] was greater than 32 µg/mL.
`CC(C)CN1CCC[C@H]1c1cc(O)c2c(c1C(F)(F)F)C[C@H]1C[C@H]3[C@H](N(C)C)C(O)=C(C(N)=O)C(=O)[C@@]3(O)C(O)=C1C2=O` gave an MIC [1] of 4 µg/mL (≈ 6.58 µM), an MIC [3] of 0.5 µg/mL (≈ 0.823 µM) and an MIC [15] greater than 32 µg/mL. The MIC [4] was greater than 32 µg/mL, the MIC [16] was greater than 32 µg/mL and the MIC [5] was greater than 32 µg/mL. The MIC [6] was 1 µg/mL (≈ 1.65 µM), the MIC [17] was greater than 32 µg/mL and the MIC [18] was 1 µg/mL (≈ 1.65 µM). For the same molecule, the MIC [19] was 1 µg/mL (≈ 1.65 µM), the MIC [9] was 2 µg/mL (≈ 3.29 µM) and the MIC [11] was greater than 32 µg/mL. It also gave an MIC [20] greater than 32 µg/mL, an MIC [13] greater than 32 µg/mL and an MIC [14] of 2 µg/mL (≈ 3.29 µM).
For `CN(C)c1c(C2CCCN2)cc(O)c2c1C[C@H]1C[C@H]3[C@H](N(C)C)C(O)=C(C(N)=O)C(=O)[C@@]3(O)C(O)=C1C2=O` (stereo partly drawn), the MIC [1] was 2 µg/mL (≈ 3.8 µM), the MIC [3] was 2 µg/mL (≈ 3.8 µM) and the MIC [4] was 32 µg/mL (≈ 60.8 µM). For the same molecule, the MIC [5] was greater than 32 µg/mL, the MIC [6] was 1 µg/mL (≈ 1.9 µM) and the MIC [9] was 2 µg/mL (≈ 3.8 µM). It also gave an MIC [11] of 32 µg/mL (≈ 60.8 µM), an MIC [13] greater than 32 µg/mL and an MIC [14] of 32 µg/mL (≈ 60.8 µM).
`CC1CCC(c2cc(O)c3c(c2C(F)(F)F)C[C@H]2C[C@H]4[C@H](N(C)C)C(O)=C(C(N)=O)C(=O)[C@@]4(O)C(O)=C2C3=O)N1` (stereo partly drawn) was tested, and the MIC [1] was no more than 0.0156 µg/mL, the MIC [3] was no more than 0.0156 µg/mL and the MIC [15] was 0.25 µg/mL (≈ 0.442 µM). For the same molecule, the MIC [4] was 0.25 µg/mL (≈ 0.442 µM), the MIC [16] was 8 µg/mL (≈ 14.1 µM) and the MIC [5] was 0.5 µg/mL (≈ 0.884 µM). It also gave an MIC [6] of no more than 0.0156 µg/mL, an MIC [17] of 8 µg/mL (≈ 14.1 µM) and an MIC [18] of 0.25 µg/mL (≈ 0.442 µM). The MIC [19] was 1 µg/mL (≈ 1.77 µM), the MIC [9] was 0.125 µg/mL (≈ 0.221 µM) and the MIC [11] was 0.5 µg/mL (≈ 0.884 µM). For the same molecule, the MIC [20] was 0.5 µg/mL (≈ 0.884 µM), the MIC [13] was 4 µg/mL (≈ 7.07 µM) and the MIC [14] was 1 µg/mL (≈ 1.77 µM).
For `CN(C)[C@@H]1C(O)=C(C(N)=O)C(=O)[C@@]2(O)C(O)=C3C(=O)c4c(O)cc([C@@H]5CCCN5CC5CC5)c(C(F)(F)F)c4C[C@H]3C[C@@H]12`, the MIC [1] was 1 µg/mL (≈ 1.65 µM), the MIC [3] was 0.0312 µg/mL (≈ 0.0515 µM) and the MIC [15] was 16 µg/mL (≈ 26.4 µM). It also gave an MIC [4] of 4 µg/mL (≈ 6.6 µM), an MIC [16] greater than 32 µg/mL and an MIC [5] of 4 µg/mL (≈ 6.6 µM). For the same molecule, the MIC [6] was 0.125 µg/mL (≈ 0.206 µM), the MIC [17] was 32 µg/mL (≈ 52.8 µM) and the MIC [18] was 1 µg/mL (≈ 1.65 µM). It also gave an MIC [19] of 1 µg/mL (≈ 1.65 µM), an MIC [9] of 0.5 µg/mL (≈ 0.826 µM) and an MIC [11] of 2 µg/mL (≈ 3.3 µM). It also gave an MIC [20] of 8 µg/mL (≈ 13.2 µM), an MIC [13] of 16 µg/mL (≈ 26.4 µM) and an MIC [14] of 1 µg/mL (≈ 1.65 µM).
`CC1CCNC1c1cc(O)c2c(c1C(F)(F)F)C[C@H]1C[C@H]3[C@H](N(C)C)C(O)=C(C(N)=O)C(=O)[C@@]3(O)C(O)=C1C2=O` (stereo partly drawn) was tested, and the MIC [1] was no more than 0.0156 µg/mL, the MIC [3] was no more than 0.0156 µg/mL and the MIC [15] was 1 µg/mL (≈ 1.77 µM). It also gave an MIC [4] of 0.5 µg/mL (≈ 0.884 µM), an MIC [16] of 8 µg/mL (≈ 14.1 µM) and an MIC [5] of 1 µg/mL (≈ 1.77 µM). For the same molecule, the MIC [6] was no more than 0.0156 µg/mL, the MIC [17] was 2 µg/mL (≈ 3.54 µM) and the MIC [18] was 0.5 µg/mL (≈ 0.884 µM). It also gave an MIC [19] of 1 µg/mL (≈ 1.77 µM), an MIC [9] of 0.125 µg/mL (≈ 0.221 µM) and an MIC [11] of 2 µg/mL (≈ 3.54 µM). The MIC [20] was 2 µg/mL (≈ 3.54 µM), the MIC [13] was 4 µg/mL (≈ 7.07 µM) and the MIC [14] was 8 µg/mL (≈ 14.1 µM).
In the case of `CN(C)[C@@H]1C(O)=C(C(N)=O)C(=O)[C@@]2(O)C(O)=C3C(=O)c4c(O)cc([C@@H]5CCCN5)cc4C[C@H]3C[C@@H]12`, the MIC [1] is reported as 0.25 µg/mL (≈ 0.517 µM), the MIC [3] is reported as 8 µg/mL (≈ 16.5 µM) and the MIC [15] is reported as 0.5 µg/mL (≈ 1.03 µM). It also gave an MIC [4] of 32 µg/mL (≈ 66.2 µM), an MIC [16] of 16 µg/mL (≈ 33.1 µM) and an MIC [5] greater than 32 µg/mL. It also gave an MIC [6] of 0.5 µg/mL (≈ 1.03 µM), an MIC [17] of 4 µg/mL (≈ 8.27 µM) and an MIC [18] of 16 µg/mL (≈ 33.1 µM). For the same molecule, the MIC [19] was greater than 32 µg/mL, the MIC [9] was 4 µg/mL (≈ 8.27 µM) and the MIC [11] was 4 µg/mL (≈ 8.27 µM). For the same molecule, the MIC [20] was 0.25 µg/mL (≈ 0.517 µM), the MIC [13] was greater than 32 µg/mL and the MIC [14] was greater than 32 µg/mL.
